The entries come from a sample that favours hits as a whole.
KSHV LANA nucl = inhibitors of KSHV LANA binding to nucleosomes; FITC-LANA1-23 / chicken nucleosome fluorescence polarization; hits give low values; z-score (no concentration beside the values); 51,000 compounds, 0.3% hits; AID 720717;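 active = both repeat wells score below -2 in polarization z-score versus plate sample wells, excluding overly bright wells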
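Material: Purified chicken nucleosomes with FITC-labelled LANA N-terminal peptide (1-23) | Reagent: 50 nM FITC-LANA1-23 probe | Medium: TEN-BT buffer, pH 7.5 | Times: 10–45 min incubation at room temperature | Detection: Fluorescence polarization | Replication: Duplicates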
Ab BasE inh = blocks the Acinetobacter baumannii siderophore enzyme BasE. purified BasE, fluorescence polarization binding displacement. inhibition, % (test concentration not listed). 84,000 compounds, 0.1% hits. AID 485350; in the data active = inhibition above about 25%, passing the limit was not always enough;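 also: 0% = negative plate control signal and 100% = positive plate control signal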
* = called active by the depositor; nt = not tested or not shown; ! = not confirmed by another sample.

SMILES	KSHV LANA nucl	Ab BasE inh
CCN1/C(=C(\C#N)c2nc(C#N)c(C#N)nc2N2CCOCC2)Nc2ccccc21	-3.2*	0.5
Cc1cc(O)c(Cc2c(O)cc(C)n(C)c2=O)c(=O)n1C	-2.35*	1.2
C/C(=N\NC(=S)NC1CCCCC1)c1ccc(S(=O)(=O)NCc2ccco2)cc1	nt	-1.1
COc1cc(/C=N/NC(=O)c2cc(C3CC3)[nH]n2)ccc1O	0.328	49.2*
Cc1csc(C(C#N)C(=O)CSc2nc3ccccc3n2-c2ccccc2)n1 (stereo not given)	nt	35.1*
Cc1ccc2c(c1)c1c(n2C)C(C#N)CCC1 (stereo not given)	-0.556	2.2
Cc1ccc(C)n1-c1ccsc1C(=O)O	-3.69*	17.5
CCC(=O)Nc1nc2c(s1)C(=O)CC(c1ccccc1)C2 (stereo not given)	-0.027	-1.3
Cc1nc(SCC(=O)NC2CCCC2)[nH]c(=O)c1Cc1ccccc1	1.28	1.1
CC(CO)(CO)N=Cc1c(O)[nH]c(=O)[nH]c1=O	0.418	1.9
CSc1scc2c1C(=O)/C(=C/N(C)C)CC2	-0.491	36.0*
CCCCn1c(=O)[nH]c2nc3cc(N=Cc4c(O)n(C)c(=O)n(C)c4=O)ccc3nc2c1=O	-0.494	2.5
CCN(CC)c1ccc(/C=C2\N=C(SC)SC2=O)cc1	-2.6*	9.3
O=C1C=CC(=O)C(Sc2nnnn2-c2ccccc2)=C1	-0.191	17.4
CSC1=N/C(=C\c2ccccc2)C(=O)S1	-0.558	1.5
O=C(O)c1cccn2nnnc12	-2.27*	0.4
O=C(NCCN1CCCC1)c1ccc2c(c1)OCCO2	-0.946	1.1
O=C(Cn1cnc2ccccc21)OCc1ccc(Br)cc1	nt	26.7*
CCOc1ccc2ccc(=O)oc2c1	nt	2.3
Cc1ccc2c(c1)c1c3c(nccn32)CCC1	-3.24*	10.5
N#CC(C#N)=C(N)/C(C#N)=C\c1ccc(-c2ccccc2)o1	-0.109	0.9
N#C/C(=C\c1ccc(-c2cccc(Cl)c2)o1)C(N)=O	-0.339	-3.6
Cc1ccc(C)c(OC(=O)C2CC(=O)N(c3ccc4c(c3)OCCO4)C2)c1C (stereo not given)	nt	0.2
COC(=O)C1=CN(c2ccc(F)cc2)C=C(C(=O)OC)C1c1ccc(OC)c(O)c1	-0.511	1.2
O=C(OCc1cc(=O)n2cc(Br)ccc2n1)c1cnccn1	nt	0.7
SMILES	KSHV LANA nucl	Ab BasE inh
Cc1cccc(NC(=O)COC(=O)Cn2cnc3ccccc3c2=O)c1	nt	-2.7
CC(=O)NN1C(=O)c2cccc3c(N(C)C)ccc(c23)C1=O	nt	31.6*
N#C/C(=C\c1ccc(-c2cc(C(F)(F)F)ccc2Cl)o1)C(=O)O	nt	0.2
CCNc1cc(NCC)c2noc3c2c1C(=O)c1ccccc1-3	-0.064	2.8
O=C(N/N=C1/CCS(=O)(=O)c2ccc(F)cc21)c1ccccn1	nt	-0.6
c1ccc2c(c1)n1cnnc1c1nncn21	-0.37	1.3
COc1ccc(C(=O)c2ccccc2)c(O)c1	-0.266	0.4
COc1ccc(N/N=C(\C#N)C(=O)Nc2ccccc2C(=O)O)cc1Cl	nt	79.6*
COC(=O)c1ccc([C@@H]2Nc3c(C)cccc3[C@@H]3C=CC[C@@H]32)cc1	nt	-1.1
CN(CC(=O)Nc1ccc2c(c1)CCC2)Cc1cccc(F)c1	nt	-4.3
O=C(Nc1ccc2c(c1)CCC2)C1CCCO1 (stereo not given)	-2.09*	1.2
Cc1cc2c(n1-c1ccc(C(=O)NCCc3cccs3)cc1)CCCC2	-0.0965	0.6
CCNC(=S)N1CCN(S(=O)(=O)c2ccc(C)cc2)CC1	nt	-2.8
Cc1ccc(N(C)S(=O)(=O)c2ccc3c(c2)CCCC(=O)N3)cc1	nt	1.8
O=C(O)C1Nc2c(I)cccc2C2C=CCC12 (stereo not given)	1.32	46.6*
O=C1CC(c2ccccc2O)=NN1	nt	26.7*
COc1ccccc1CN(C)CCN	-0.343	-12.9
N#Cc1c(N2CCCC2=O)sc2c1CCCCC2	nt	-1.7
O=C(c1cnc(N2CCOCC2)nc1)N1CCN(c2ccc(F)cc2)CC1	1.38	0.9

Source: PubChem
